Assay results as given in ChEMBL document CHEMBL1125154, “An approach to trapping gamma-glutamyl radical intermediates proposed for vitamin K dependent carboxylase: alpha,beta-methyleneglutamic acid” (1990).
Values belong to the molecule of their own block, whether it stands above or below them.

Tests used:
[1] = molecular target: T1, Vitamin K-dependent gamma-carboxylase (Rattus norvegicus) (UniProt O88496); experiment: Vitamin K-dependent gamma-carboxylase activity was assayed in liver microsomes prepared from vitamin K deficient rats incubated at 17 degree Celsius for 30 min; details: Microsome
T1 sequence (whole entry): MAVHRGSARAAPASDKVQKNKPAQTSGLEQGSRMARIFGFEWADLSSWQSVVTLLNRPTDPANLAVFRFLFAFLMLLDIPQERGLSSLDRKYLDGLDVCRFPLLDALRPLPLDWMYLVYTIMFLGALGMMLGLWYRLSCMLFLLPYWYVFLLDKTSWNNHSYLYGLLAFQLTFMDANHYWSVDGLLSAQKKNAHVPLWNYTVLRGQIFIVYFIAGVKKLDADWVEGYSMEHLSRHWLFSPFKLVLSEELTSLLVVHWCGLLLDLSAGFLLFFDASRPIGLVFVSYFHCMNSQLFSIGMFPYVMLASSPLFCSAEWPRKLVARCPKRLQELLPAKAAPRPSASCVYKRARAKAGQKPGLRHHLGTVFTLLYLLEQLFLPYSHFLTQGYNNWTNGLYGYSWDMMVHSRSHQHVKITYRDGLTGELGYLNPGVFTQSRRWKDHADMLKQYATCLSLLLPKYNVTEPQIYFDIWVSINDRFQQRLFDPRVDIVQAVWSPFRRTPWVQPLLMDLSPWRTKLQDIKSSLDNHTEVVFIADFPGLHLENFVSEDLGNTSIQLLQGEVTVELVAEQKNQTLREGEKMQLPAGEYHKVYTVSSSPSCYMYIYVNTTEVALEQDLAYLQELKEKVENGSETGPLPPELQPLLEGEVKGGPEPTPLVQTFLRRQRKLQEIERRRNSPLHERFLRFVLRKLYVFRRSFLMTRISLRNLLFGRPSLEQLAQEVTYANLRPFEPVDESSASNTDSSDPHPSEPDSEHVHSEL
Outline: (§1)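 Rat liver microsomes from vitamin K deficient animals were used, following the Wood and Suttie method. Carboxylation was read as ¹⁴CO₂ incorporation into the Glu-site substrate, in dpm. The cyclopropyl analogue was tested at 2 mM, the Glu-site substrate at 1 mM, each alone or combined. Incubation ran at 17 °C for 30 min. Values are mean ± SD of four values.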

Rattus norvegicus [2] = species on record: Rattus norvegicus; experiment: Epoxide formation after incubation at 17 degree Centigrade for 60 min; type: functional
Outline: (§2)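 Microsomes came from vitamin K deficient rats dosed with 1 mg phylloquinone (ic) 15 min before killing. Incubation ran at 17 °C for 60 min, with the analogue at 5 mM and/or the Glu-site substrate at 0.5 mM. To extract, 0.5 mL of mix was quenched with 2 volumes of 3:2 2-propanol–hexane, vortexed, held 15 min at 4 °C, and centrifuged. The hexane layer was dried under N₂ and epoxide reported as nmol. Values are mean ± SD of four values.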

[3] = molecular target: T1, Vitamin K-dependent gamma-carboxylase (Rattus norvegicus); experiment: Vitamin K-dependent gamma-carboxylase activity was assayed in liver microsomes prepared from vitamin K deficient rats incubated at 17 degree Celsius for 60 min; details: Microsome
Outline: (§3)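 Liver microsomal carboxylase came from vitamin K deficient rats. Activity was taken as ¹⁴CO₂ incorporation into the Glu-site substrate, in dpm. The analogue was present at 5 mM and/or the Glu-site substrate at 0.5 mM. Incubation ran at 17 °C for 60 min. Values are mean ± SD of four values.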

Rattus norvegicus [4] = species on record: Rattus norvegicus; experiment: Compound was evaluated for the epoxide formation at 5 mM incubations were at 17 degree Celsius for 60 minutes; type: functional; outline: as §2
[5] = molecular target: T1, Vitamin K-dependent gamma-carboxylase (Rattus norvegicus); experiment: Inhibition of Vitamin K-dependent gamma-carboxylase was determined at a concentration of 2 mM, incubations were at 17 degree Celsius for 30 minutes; outline: as §1
[6] = molecular target: T1, Vitamin K-dependent gamma-carboxylase (Rattus norvegicus); experiment: Inhibition of Vitamin K-dependent gamma-carboxylase was determined at a concentration of 5 mM, incubations were at 17 degree Centigrade for 60 minutes
Rattus norvegicus [7] = species on record: Rattus norvegicus; experiment: Epoxide formation after incubation at 17 degree Celsius for 60 min (compounds tested the ratio of 5 mM 19 and 0.5 mM 20); type: functional; outline: as §2
[8] = molecular target: T1, Vitamin K-dependent gamma-carboxylase (Rattus norvegicus); experiment: Vitamin K-dependent gamma-carboxylase activity was assayed in liver microsomes prepared from vitamin K deficient rats incubated at 17 degree Celsius for 60 min (compounds tested the ratio of 5 mM 19 and 0.5 mM 20); details: Microsome; outline: as §3
[9] = molecular target: T1, Vitamin K-dependent gamma-carboxylase (Rattus norvegicus); experiment: Vitamin K-dependent gamma-carboxylase activity was assayed in liver microsomes prepared from vitamin K deficient rats incubated at 17 degree Celsius for 30 min (compounds tested the ratio of 2 mM 19 and 1 mM 20); details: Microsome; outline: as §1
[10] = molecular target: T1, Vitamin K-dependent gamma-carboxylase (Rattus norvegicus); experiment: Inhibition of Vitamin K-dependent gamma-carboxylase was determined at a concentration of 1 mM, incubations were at 17 degree Centigrade for 30 minutes; outline: as §1
[11] = molecular target: T1, Vitamin K-dependent gamma-carboxylase (Rattus norvegicus); experiment: Inhibition of vitamin K dependent carboxylase was determined at a concentration of 0.5 mM of compound along with 5 mM of 1-tert-Butoxycarbonylamino-2-carboxymethyl-cyclopropanecarboxylic acid benzyl ester; outline: as §3
Rattus norvegicus [12] = species on record: Rattus norvegicus; experiment: Epoxide formation was determined at a concentration 0.5 mM of compound along with 5 mM of 1-tert-Butoxycarbonylamino-2-carboxymethyl-cyclopropanecarboxylic acid benzyl ester; type: functional; outline: as §2
Rattus norvegicus [13] = species on record: Rattus norvegicus; experiment: Epoxide formation was determined at a concentration of 0.5 mM incubation at 17 degree Celsius for 60 minutes; type: functional; outline: as §2
[14] = molecular target: T1, Vitamin K-dependent gamma-carboxylase (Rattus norvegicus); experiment: Inhibition of Vitamin K-dependent gamma-carboxylase was determined at a concentration of 0.5 mM, incubations were at 17 degree Celsius for 60 minutes
[15] = molecular target: T1, Vitamin K-dependent gamma-carboxylase (Rattus norvegicus); experiment: Inhibition of vitamin K dependent carboxylase was determined at a concentration of 1 mM of compound along with 2 mM of 1-tert-Butoxycarbonylamino-2-carboxymethyl-cyclopropanecarboxylic acid benzyl ester; outline: as §1

Carboxylase activity [1]: 5800 dpm
Carboxylase activity [3]: 12600 dpm
Structure (SMILES): CC(C)(C)OC(=O)NC(CCC(=O)O)C(=O)OCc1ccccc1 (stereo not given)
Epoxide formation (Rattus norvegicus [2]): 7.1 nmol

Structure (SMILES): CC(C)(C)OC(=O)NC1(C(=O)OCc2ccccc2)CC1CC(=O)O (stereo not given) [listing 1 of 2 here]
Epoxide formation (Rattus norvegicus [4]): 5.1 nmol

Carboxylase activity [5]: 300 dpm
Carboxylase activity [6]: 690 dpm
Structure (SMILES): CC(C)(C)OC(=O)NC1(C(=O)OCc2ccccc2)CC1CC(=O)O (stereo not given) [listing 2 of 2 here]

Structure (SMILES): CC(C)(C)OC(=O)NC(CCC(=O)O)C(=O)OCc1ccccc1.CC(C)(C)OC(=O)NC1(C(=O)OCc2ccccc2)CC1CC(=O)O (stereo not given) [listing 1 of 2 here]
Epoxide formation (Rattus norvegicus [7]): 6.7 nmol

Carboxylase activity [8]: 12200 dpm
Carboxylase activity [9]: 5770 dpm
Structure (SMILES): CC(C)(C)OC(=O)NC(CCC(=O)O)C(=O)OCc1ccccc1.CC(C)(C)OC(=O)NC1(C(=O)OCc2ccccc2)CC1CC(=O)O (stereo not given) [listing 2 of 2 here]

Carboxylase activity [10]: 5800 dpm
Carboxylase activity [14]: 12600 dpm
Structure (SMILES): CC(C)(C)OC(=O)N[C@H](CCC(=O)O)C(=O)OCc1ccccc1
Carboxylase activity [11]: 12200 dpm
Epoxide formation (Rattus norvegicus [12]): 6.7 nmol
Epoxide formation (Rattus norvegicus [13]): 7.1 nmol
Carboxylase activity [15]: 5770 dpm
